Source: ChEMBL document CHEMBL3120111, “Bilirubin and related tetrapyrroles inhibit food-borne mutagenesis: a mechanism for antigenotoxic action against a model epoxide” (J Nat Prod, 2013)
Calls of active or inactive are those of the source. The rule behind the calls is not given here.

Experiments:
Salmonella typhimurium [1] = assay: Antimutagenic activity against PhIP-induced Salmonella typhimurium TA98 mutagenesis preincubated at 0.5 umol/plate for 25 mins by Ames test in presence of S9 liver homogenate relative to control; type: functional, organism-based; conditions: Salmonella enterica subsp. enterica serovar Typhimurium, Liver S9 fraction
Outline: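 IP0.5 is the percent inhibition of PhIP-positive-control revertants (0.1×10^-7 mol/plate PhIP, TA98, with S9) at 0.5 µmol/plate tetrapyrrole. It was derived from dose-response data in the 25 min preincubation plate assay, with 48 h incubation at 37 °C. Three positive-control plates and six solvent-control plates per test.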

Salmonella typhimurium [2] = assay: Antimutagenic activity against PhIP-induced Salmonella typhimurium TA98 mutagenesis preincubated at 0.01 to 10 umol/plate for 25 mins by Ames test in presence of S9 liver homogenate relative to control; type: functional, organism-based; conditions: Salmonella enterica subsp. enterica serovar Typhimurium, Liver S9 fraction
Salmonella typhimurium [3] = assay: Mutagenic activity in Salmonella typhimurium TA98 mutagenesis preincubated at 0.5 umol/plate for 25 mins by Ames test in presence of S9 liver homogenate relative to aflatoxin B1; type: toxicity, organism-based, Liver S9 fraction; conditions: salmonella enterica subsp. enterica serovar typhimurium
Salmonella typhimurium [4] = assay: Antimutagenic activity against PhIP-induced Salmonella typhimurium TA98 mutagenesis assessed as reduction in His+ revertants after 48 hrs by microscopy in presence of S9 liver homogenate; type: functional, organism-based; conditions: Salmonella enterica subsp. enterica serovar Typhimurium, Liver S9 fraction
Outline: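 Ames preincubation in TA98 with rat liver S9 mix (Aroclor 1254-induced, with NADP and glucose-6-phosphate). PhIP was 0.1×10^-7 mol/plate in DMSO; tetrapyrroles were in DMSO at 0.01–2 µmol/plate (bilirubin 0.01–0.75). Preincubation 25 min at 37 °C with shaking, then top agar on minimal glucose plates for 48 h at 37 °C. His+ revertants counted manually after microscopic lawn check. Triplicate plates, repeated independently.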

Row | Structure (SMILES) | inhibition (Salmonella typhimurium [1]) | Activity (Salmonella typhimurium [2]) | Activity (Salmonella typhimurium [3]) | Activity (Salmonella typhimurium [4])
1 | C=CC1=C(C)/C(=C\c2[nH]c(Cc3[nH]c(/C=C4/NC(=O)C(C)=C4C=C)c(C)c3CCC(=O)OC)c(CCC(=O)OC)c2C)NC1=O | 68% | – | – | –
2 | CC[C@H]1[C@H](Cc2[nH]c(/C=C3\N=C(C[C@@H]4NC(=O)[C@H](CC)[C@H]4C)C(C)=C3CCC(=O)O)c(CCC(=O)O)c2C)NC(=O)[C@@H]1C | 57% | Active | – | –
3 | C=CC1=C(C)/C(=C/c2[nH]c(Cc3[nH]c(/C=C4\NC(=O)C(C)=C4C=C)c(C)c3CCC(=O)NCCS(=O)(=O)O)c(CCC(=O)NCCS(=O)(=O)O)c2C)NC1=O [BILIRUBIN DITAURATE] | 64% | – | 268% | –
4 | C=CC1=C(C)/C(=C/C2=NC(=C\c3[nH]c(/C=C4\NC(=O)C(C)=C4C=C)c(C)c3CCC(=O)O)/C(CCC(=O)O)=C2C)NC1=O [BILIVERDIN] | 78% | Active | 363% | Active
5 | CCC1=C(C)[C@H](CC2=N/C(=C\c3[nH]c(C[C@@H]4N=C(O)C(C)=C4CC)c(C)c3CCC(=O)O)C(CCC(=O)O)=C2C)N=C1O | 48% | Active | – | –
6 | C=CC1=C(C)c2cc3[nH]c(cc4nc(cc5[nH]c(cc1n2)c(C)c5CCC(=O)O)C(CCC(=O)O)=C4C)c(C)c3C=C | 97% | – | – | –
7 | C=CC1=C(C)/C(=C/C2=NC(=C\c3[nH]c(/C=C4/NC(=O)C(C)=C4C=C)c(C)c3CCC(=O)OC)/C(CCC(=O)OC)=C2C)NC1=O | 55% | Active | – | Active
8 | C=CC1=C(C)/C(=C/c2[nH]c(Cc3[nH]c(/C=C4\NC(=O)C(C)=C4C=C)c(C)c3CCC(=O)O)c(CCC(=O)O)c2C)NC1=O [BILIRUBIN] | 82% | – | 352% | –
